Assay outcomes: PubChem BioAssay, several laboratories
Most compounds without a hit are left out; they make up all but 4.9% or so of the library.
PHOSPHO1 inh – inhibitors of human PHOSPHO1 phosphatase; recombinant PHOSPHO1, absorbance phosphatase assay; hit rate 1.1% among 290,000; inhibition, % at 13.3 µM; in the data active = inhibition above about 60%
Target sequence (Q8TCT1 whole entry, looked up): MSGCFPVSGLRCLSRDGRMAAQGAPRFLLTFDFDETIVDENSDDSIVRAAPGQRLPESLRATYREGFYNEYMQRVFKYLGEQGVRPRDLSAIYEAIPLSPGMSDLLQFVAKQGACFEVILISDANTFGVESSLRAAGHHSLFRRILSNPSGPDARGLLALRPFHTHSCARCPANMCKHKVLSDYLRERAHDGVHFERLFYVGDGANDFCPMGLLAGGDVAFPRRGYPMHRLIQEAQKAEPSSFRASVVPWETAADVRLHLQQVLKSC
HSF1 activator – increases HSF-1 driven luciferase reporter signal | NIH3T3-HGL HSF-1 luciferase reporter, MG132, 8 h; 100% = twice DMSO control signal | activation, % at 9 µM | hit rate 1.7% among 300,000 | AID 504408;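 active = mean replicate activation of at least 50% with a set share of replicates each reaching 50%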;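 also: 0% = median of the neutral control wells and 100% = twice that signal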
Lipid droplet – hepatic lipid droplet formation modulation | AML12 mouse hepatocytes, oleate lipid droplets, BODIPY imaging | inhibition, % at 6.5 µM | hit rate 0.4% among 240,000 | AID 1656;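 active = lipid droplet intensity inhibited by at least 50%, with more than 500 cells counted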
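Technique: fluorescence imaging, 20x objective, two fields per well / Assay system: AML12 hepatocytes (mouse) / Measure: % inhibition of lipid droplet signal / Doses: 6.5 µM single-point dosing / Incubation: overnight exposure / Reagent: 100 µM oleic acid challenge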
CHT allo act – allosteric activators of human choline transporter CHT. CHT-expressing cells, membrane potential dye, choline EC20; stronger effect = higher value; LV-AA mutant CHT in HEK293 cells. B-score at 10 µM. AID 488977. Q9GZV3. hit rate 0.49% among 310,000;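 active = initial fluorescence not abnormally high and integrated response B-score, plate-corrected, over 3 SD above library mean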
CHT inh – inhibits the human high affinity choline transporter; CHT-expressing cells, membrane potential dye, choline response; stronger effect = lower value; B-score at 10 µM; hit rate 0.86% among 310,000; AID 488975;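 active = B-score over 3 SD under the library average, and starting fluorescence ratio not unusually high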;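 also: choline stimulus applied at its EC90 after an EC20 pre-addition; B-score computed on integrated fluorescence ratio after choline addition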
HSF1 inhib – HSF1 inhibition; hit rate 0.77% among 300,000; AID 2098; activity change, negative = inhibition, % at 7.5 µM (by protocol); NIH3T3-HGL HSE-luciferase, MG132-induced, luminescence 8 h; stronger effect = lower value;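 active = more than half of replicate wells show activity change below -50%, luminescence cut by over half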;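 also: luciferase reports HSF-1 transcriptional activity via heat shock element; 0% = median of DMSO wells and -100% = zero luminescence signal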
Starred values were filed as active, the others as inactive; i = inactive; . = not tested or not shown.

SMILES	PHOSPHO1 inh	HSF1 activator	Lipid droplet	CHT allo act	CHT inh	HSF1 inhib
Cc1cc(OC2CCCCC2)nc(NCc2ccccc2)n1	24	-25	-16	i	i	-6
Nc1c(Sc2ccccc2)c(=O)[nH]c(=O)n1Cc1ccccc1	.	-6	.	i	i	-3
COc1ccc(CC(=O)NCC2(c3ccc(OC)c(OC)c3)CCOCC2)cc1	11	14	-1	i	i	0
COc1ccc(C(=O)N/C(N)=N/c2nc3ccccc3o2)cc1	9	32	.	i	i	21
COCCn1nnnc1C(c1cc2cccc(C)c2[nH]c1=O)N1CCN(c2ccccc2F)CC1 (stereo not given)	-52	5	-6	i	i	-2
CC(=O)c1coc2c1cc(O)c1ccccc12	64*	9	.	i	i	3
CCOc1ccccc1NS(=O)(=O)c1cccs1	1	15	-5	i	i	-1
O=C(O)c1ccccc1SCc1csc(-c2ccccc2)n1	-19	21	0	i	i	3
O=C(Nc1ccc2[nH]ncc2c1)c1ccccc1Cl	.	-74	5	i	i	-67*
CCC(C(=O)OCC(=O)Nc1cccc(S(=O)(=O)NC2=NCCCCC2)c1)c1ccccc1 (stereo not given)	13	17	-1	i	i	1
COc1ccc(-c2cc(CCCC(=O)NCCc3ccc(OC)cc3OC)no2)cc1	-11	62*	.	i	i	37
Cc1ccc(NCc2nnc(SCC(=O)NNC(=O)Cc3ccccc3)n2C)cc1	35	-18	-3	i	i	-9
CCC(C)N(C(=O)C(F)(F)F)C(C(=O)NC1CCCCC1)c1ccncc1 (stereo not given)	-9	-63	6	i	i	-52*
Cc1cc(C(=O)CSc2nnc(-c3ccc(F)cc3)o2)c(C)n1CC1COc2ccccc2O1 (stereo not given)	91*	-12	.	i	i	-8
COc1ccc(-c2csc(Nc3cccc(C)n3)n2)cc1C	.	98*	-18	i	i	42
CCCCCCn1cnc2c(oc3nc4c(cc32)CCCC4)c1=O	4	34	2	i	i	15
O=C(Nc1ccccc1F)C(=Cc1sc(N2CCOCC2)nc1-c1ccccc1)C(=O)Nc1ccccc1F	8	64*	68*	i	i	16
CC(C)CN1CCN(Cc2cccn2-c2ccccn2)CC1CCO (stereo not given)	58	0	-2	i	i	-6
O=C(NN/C(=N/S(=O)(=O)c1ccc(Cl)cc1)c1ccccc1)c1cccc(Cl)c1	28	52*	11	i	i	16
CCOc1ccc(-n2nnnc2-c2nc3ccccc3s2)cc1	-24	-65	1	i	i	-57*
S=C(c1ccc(-c2cccc(Cl)c2)o1)N1CCCCC1	12	73*	37	i	i	38
O=C(c1ccc(F)cc1)N1CCN(c2cnn(-c3ccccc3)c(=O)c2Cl)CC1	23	4	2	i	i	-4
CN1C(C)(C)c2ccccc2OS1(=O)=O	-19	-1	0	i	i	0
O=C(NC1CCCC1)C1CCN(C(=O)c2ccc(Cl)cc2)CC1	10	54*	6	i	i	16
COc1cccc(C(=O)COC(=O)C2CC3CCCC(C2)C3=O)c1 (stereo not given)	.	9	.	i	i	7
SMILES	PHOSPHO1 inh	HSF1 activator	Lipid droplet	CHT allo act	CHT inh	HSF1 inhib
CCN(CCCNC(=O)Cn1cc2c(n1)CCCC2)c1cccc(C)c1	22	59*	-8	i	i	45
Cc1ccc(N=Nc2c(=O)[nH]n3c(C)cc(C)nc23)cc1	7	8	.	i	i	1
S=c1[nH]c2ccccc2n1Cc1ccccc1	-65	0	-1	i	i	4
Cc1nc2ccccc2n1CCc1nc2c3ccccc3nc(=S)n2[nH]1	86*	0	.	i	i	5
CCC(O)CNc1nc(SC)nc2sc3c(c12)CCN(C)C3 (stereo not given)	-15	14	-1	7.1*	i	-8
C/C(=N\S(=O)(=O)c1ccc(C)cc1)NC(=S)Nc1ccccc1	24	-11	1	i	i	-3
CC(C)C[C@@H](CC#N)N1CCN(Cc2ccccc2)CCC1=O	4	-69	-4	i	i	-61*
COc1ccc(CC(=O)NNC(=S)Nc2ccc(Br)cc2)cc1	98*	-12	13	i	i	-2
CCC(C)(C)NC(=O)C(c1ccc(OC)cc1)N(C(=O)CCC(=O)Nc1cc(C)on1)c1cccc(OC)c1 (stereo not given)	24	23	-40	i	i	1
O=C(c1ccc2c3n(nc2c1)-c1ccccc1CO3)N1CCCCC1	18	-2	.	i	-5.3*	2
Cc1cc(=O)n2c(sc3ccccc32)c1C#N	11	-3	26	i	i	-5
c1ccc(COC2CCCN(Cc3nc(-c4cnccn4)no3)C2)nc1 (stereo not given)	61*	-4	-12	i	i	0
COc1ccc(OCCc2nnc(N)s2)cc1	62*	2	.	i	i	-4
CC(C)OC(=O)c1c(NC(=O)Cn2cnc([N+](=O)[O-])n2)sc2c1CCCC2	29	58*	-3	i	i	12
COc1cccc(-n2ccnc2SCC(=O)NCc2ccccc2)c1	62*	-3	.	i	i	-10
COC(Cc1n[nH]c(=S)n1-c1ccccc1)OC	79*	-3	.	i	i	1
Nc1ccc(C(=O)Nc2nc3ccccc3s2)cc1	2	57*	1	i	i	33
O=C(NCC(=O)N1CCN(c2ccccc2)CC1)c1ccc(Br)o1	12	7	-5	i	i	1
O=c1c(-c2nc3ccccc3s2)cccn1Cc1ccc(Cl)cc1	24	88*	.	i	i	72
COc1ccc(C(=O)Nc2nc3ccccc3s2)c(OC)c1	.	-93	8	i	i	-93*
Cc1nc(N2CCOCC2)c2c(C)c(C(=O)Nc3ccccc3C(F)(F)F)sc2n1	-18	3	5	i	i	7
CC1(C)CC(NC(=O)COc2cc3oc(=O)c4c(c3cc2Cl)CCC4)CC(C)(C)N1	24	-8	-6	i	i	0
COc1cc(C(=O)Nc2cc(C)ccn2)ccc1OCC(=O)N1CCOCC1	51	-1	-3	i	i	-4
O=C(c1cc(-c2ccccc2)nc2ccccc12)N1CCN(c2ccccc2O)CC1	43	0	0	i	i	-6
